# Screens as filed in PubChem.
# mABHD4 FP: inhibitors of mouse ABHD4; AID 720543; purified mABHD4, FP-Rh probe fluorescence polarization; inhibition, % at 8.92 µM; Q8VD66; actives 0.54% (n = 370,000);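 active means inhibition exceeding the mean over every tested compound plus 3 SD, cut at about 30% in these data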
#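 Assay system: wild-type mouse ABHD4 protein; compound: single nominal dose of 8.92 µM, 0.89% DMSO final; schedule: 45 min + 60 min at 25 °C; measured by: FP readout, ex 525 nm / em 598 nm; evaluation: % inhibition of FP-Rh probe binding versus controls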
# PRMT1 FP inh: inhibitors of human PRMT1. recombinant PRMT1, activity-based probe fluorescence polarization. inhibition, % at 2.79 µM. actives 1.3% (n = 370,000). AID 652257;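 active means inhibition above about 21% made by adding two undisclosed values, limit read from the data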
# Target sequence (Q99873 whole entry, looked up): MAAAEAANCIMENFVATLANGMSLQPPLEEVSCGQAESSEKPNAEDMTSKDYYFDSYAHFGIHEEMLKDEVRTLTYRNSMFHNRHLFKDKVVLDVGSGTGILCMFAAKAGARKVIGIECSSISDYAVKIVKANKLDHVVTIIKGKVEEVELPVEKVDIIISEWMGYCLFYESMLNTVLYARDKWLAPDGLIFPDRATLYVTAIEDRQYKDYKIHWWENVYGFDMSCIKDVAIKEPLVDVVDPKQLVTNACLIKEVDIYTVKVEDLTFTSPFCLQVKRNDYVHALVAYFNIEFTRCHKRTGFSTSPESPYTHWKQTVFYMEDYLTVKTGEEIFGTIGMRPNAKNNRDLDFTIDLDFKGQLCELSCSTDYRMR
# SIAE primary: inhibitors of human sialic acid acetylesterase SIAE; AID 1053197; actives 0.69% (n = 370,000); inhibition, % at 9.66 µM; SIAE FP-Rh probe binding, fluorescence polarization; Q9HAT2;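 active means inhibition above a cutoff: mean of compounds within the control limits plus 3 SD of those, cut at about 17% in these data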
# HTRA1 inhibitor: blocks human HTRA1 serine peptidase; recombinant HTRA1, FP-rhodamine activity-based probe, fluorescence polarization; inhibition, % at 5.96 µM; actives 0.5% (n = 340,000); in the data active means inhibition above about 36%
# rCAG RNA binder: binds r(CAG) RNA repeats; r(CAG) RNA repeat, TO-PRO-1 dye displacement fluorescence; inhibition, % at 3 µM; actives 1.3% (n = 370,000);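 active means inhibition above the plate cutoff, the mean of all test compounds on that plate plus 3 SD, cut at about 35% in these data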;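 further: higher means more dye released from RNA so lower well fluorescence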
# SIAE inh conf: human SIAE inhibition, confirmation; shares compounds with SIAE primary; SIAE FP-Rh activity-based probe, fluorescence polarization; inhibition, % at 9.66 µM; actives 13% (n = 2,300);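 active means mean inhibition of the replicates above the hit cutoff set in the primary screen, cut at about 17% in these data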;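 further: inhibitors lower polarization as more probe stays unbound to SIAE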
# A number is an active result; . = inactive; / = not tested or not shown. Shown are actives, neighbours in structure and some others; about 3.3% of the full set was active somewhere.
SMILES,mABHD4 FP,PRMT1 FP inh,SIAE primary,HTRA1 inhibitor,rCAG RNA binder,SIAE inh conf
CN1OC[C@@H]2CN(C(=O)C3CCCCC3)[C@H](c3ccc(N4CCCCC4)cc3)C[C@@H]21,.,.,.,/,.,/
COc1ccc(-c2noc(C3CCCN(C(=O)Nc4ccc(Cl)cc4)C3)n2)cc1 (stereo not drawn),.,.,.,/,.,/
CC1(C(=O)NS(=O)(=O)C2CC2)CCN(C(=O)c2cccc(OC(F)(F)F)c2)C1 (stereo not drawn),.,.,.,/,.,/
COc1ccc(-c2cc(C(=O)NN=Cc3cccn3C)[nH]n2)cc1,.,.,.,/,.,/
O=C(O)c1ccccc1NS(=O)(=O)c1cccc(C(F)(F)F)c1,.,.,.,.,.,/
COC(=O)c1ccccc1NC(=O)C1CCN(c2ncnc3c2nc2n3CCCCC2)CC1,.,.,.,.,.,/
COc1ccc(OC)c(Nc2nc(-c3cccs3)cs2)c1,.,.,20,.,.,.
CCOC(=O)C(=C1Nc2ccccc2N1)n1c(-c2cnccn2)nc2ccccc21,.,.,.,/,.,/
C/C(=N\NC(=S)Nc1cccc(C)c1)c1cc2ccccc2o1,.,.,19,.,.,.
COc1ccc(C2Nc3cccc4cccc(c34)N2)cc1,.,.,25.3,.,.,.
Cc1c(O)ccc(/C(Cc2ccc3ccccc3n2)=N\O)c1O,.,.,52,.,.,42
O=C(O)c1ccc(N2C(=O)CC(N3CCN(c4ccc(Cl)cc4)CC3)C2=O)cc1 (stereo not drawn),.,.,.,.,.,/
CNC(=S)N/N=C/c1cn(Cc2ccc(F)cc2)c2ccccc12,.,.,19,.,.,.
O=C(N[C@H](C(=O)N1CCC[C@H]1C(=O)NCCc1ccccc1Cl)c1ccccc1)c1ccc(Cl)c(Cl)c1,.,.,.,/,.,/
N=C1/C(=C/c2ccc(Br)o2)C(=O)N=C2SC(CC(=O)N3CCCC3)=NN12,.,.,.,.,.,/
COc1ccc(CNC2CCC23CCC(C)CC3)cc1 (stereo not drawn),.,.,.,/,/,/
O=C(CC1SC2=NCCN2C1=O)Nc1ccc(Br)cc1 (stereo not drawn),.,.,.,.,.,/
CCS(=O)(=O)c1nn2c(N)c(/C=C3/C=CC(=O)C(OC)=C3)c(=O)nc2s1,.,.,.,.,.,/
Nc1ccc2nn(-c3ccccc3)nc2c1,.,.,19.3,.,.,.
COc1cc(CNC(=O)c2cc(C(=O)NCc3cc(OC)cc(OC)c3)n(C)n2)cc(OC)c1,.,.,20,.,.,.
Nc1ccc(C(=O)N/N=C/c2cn(Cc3ccccc3F)c3ccccc23)cc1,.,.,20,.,.,.
CC(=O)Nc1cc(NC(C)=O)cc(C(=O)NCC2(N3CCOCC3)CCCCC2)c1,.,.,21.4,.,.,.
COC(=O)c1c([N+](=O)[O-])c(OC)c(OC)c(OC)c1[N+](=O)[O-],.,.,18.6,.,.,.
COC(=O)C1CN(Cc2cn(Cc3ccc(Cl)cc3)nn2)CCS(=O)(=O)N1Cc1ccc(Cl)cc1 (stereo not drawn),.,.,.,/,.,/
CC(C)C(OC(=O)CN1C(=O)COc2ccccc21)C(=O)NC1CCCCC1 (stereo not drawn),.,.,18,.,.,.
SMILES,mABHD4 FP,PRMT1 FP inh,SIAE primary,HTRA1 inhibitor,rCAG RNA binder,SIAE inh conf
CN1Cc2c(N3CCOCC3)nc3sc(C#N)c(N)c3c2CC1(C)C,.,.,19.9,.,.,.
CC(C)(C)c1cc(C(=O)C[n+]2ccc(C(=O)NCCCO)cc2)cc(C(C)(C)C)c1O,.,.,18,.,.,.
CCCCNS(=O)(=O)c1ccc2nc(SCC(N)=O)[nH]c2c1,.,.,.,.,.,/
COC(=O)[C@H]1C[C@@H]1[C@H](NC(=O)[C@H]1C[C@@H]1[C@H](NC(=O)OCc1ccccc1)c1ccccc1)c1ccccc1,.,.,19.5,.,.,.
CC(=O)Nc1c2c(nn1-c1cccc(Cl)c1)CS(=O)(=O)C2,.,.,17.5,.,.,.
N#CC(=C1C=C(Br)C(=NO)C=C1Cl)c1cccc2ccccc12,.,.,17.8,.,.,.
CCCCOCCCNc1ncnc2c1[nH]c1ccccc12,.,.,18,.,.,.
Fc1ccc(-c2csc3[n+]2CCS3)cc1,.,.,.,.,.,/
COc1cc(N2C[C@@]3(O)CC[C@@H](O)[C@@H](OC)[C@@H]3[C@@](C)(O)[C@@H]2CC=C(C)C)cc(OC)c1OC,.,.,.,/,.,/
CCOC(=O)N1CCN(C(=O)C[C@@H]2C(=O)N(CCc3ccc(Cl)cc3)/C3=C/CCCCC[C@@]32C(=O)OCC)CC1,.,.,.,/,.,/
COc1cc(C(=O)N/N=C/c2cn(Cc3ccccc3)c3ccccc23)ccc1O,.,.,25,.,.,.
COc1cc(C2C3=C(COC3=O)Oc3cc4c(cc32)OCO4)cc(OC)c1OC(C)=O (stereo not drawn),.,.,.,.,.,/
COc1ccc(CCN2CC(C(=O)Nc3ccccc3F)CC2=O)cc1OC (stereo not drawn),.,.,.,.,.,/
O=C(NCC1CCCCC1)c1cc(S(=O)(=O)N2CCOCC2)ccc1F,.,.,78.8,.,.,.
O=C(Nc1cccc(/C=C/c2ccccn2)c1)c1ccc(-n2cncn2)c([N+](=O)[O-])c1,.,.,19.3,.,.,.
CCC(C)N1C(=O)CN(C2CCCCCC2)C(=O)C1c1ccccc1F (stereo not drawn),.,.,19.3,.,.,.
COC(=O)[C@@]12C[C@@H](CC(=O)NCc3ccc(C)o3)C(=O)N(Cc3ccc4c(c3)OCO4)C1=CCC(C)(C)C2,.,.,17,/,.,.
CC(C)(C)C1CCC(=NNc2nc3ccccc3[nH]2)CC1 (stereo not drawn),.,.,.,.,.,/
CC(C)c1ccc(NC2CCCN(C(=O)CN3C(=O)CSC3=O)C2)cc1 (stereo not drawn),.,.,17.4,.,.,.
CCCCCCn1c(N(CC)CC)nc2c1c(=O)[nH]c(=O)n2C,.,.,22.7,.,.,.
Cc1cc(NS(=O)(=O)c2ccc(NC(=O)CCCOc3ccccc3)cc2)no1,.,.,.,.,.,/
COC(=O)C1=C(C)N(Cc2cccc(C(F)(F)F)c2)C(=NCc2cc(OC)c(OC)c(OC)c2)NC1c1ccc(Cl)cc1 (stereo not drawn),.,.,.,/,.,/
COc1ccc(-n2c(CN3CCN(c4ccccc4OC)CC3)nc3ccc([N+](=O)[O-])cc3c2=O)c(OC)c1,.,.,.,.,.,/
O=C(O)C1C(c2ccccc2)C(C(=O)OCCCO)C1c1ccccc1 (stereo not drawn),.,.,.,.,.,/
CCOc1ccc(N(CC(=O)Nc2cccnc2)S(C)(=O)=O)cc1,.,.,.,.,.,/
CCN(CC)c1ccc(NC(=S)NC(=O)c2cccs2)cc1,.,.,17.5,.,.,.
O=C(Nc1nc2ccccc2[nH]1)C12CC3CC(CC(C3)C1)C2,.,.,18,.,.,.
Cn1cccc1Cc1nnc(SCC(=O)Nc2ccc3c(c2)OCCO3)n1-c1ccc(F)cc1,.,.,20,.,.,.
Cc1ccc(C(=O)N/N=C/c2ccc([N+](=O)[O-])s2)cc1,.,.,.,.,.,/
CCOc1ccc(CN2CCNC(=O)C2CC(=O)NCc2ccccn2)cc1 (stereo not drawn),.,.,17.7,.,.,.
